This is an account of results in ChEMBL document CHEMBL3351657, “γ-Hydroxyethyl piperidine iminosugar and N-alkylated derivatives: a study of their activity as glycosidase inhibitors and as immunosuppressive agents” (Bioorg Med Chem, 2014).

The nature of assay [1]: Inhibition of alpha-glucosidase (unknown origin) using p-nitrophenyl-alpha-D-glucopyranoside substrate incubated for 10 mins by UV spectrophotometry. The gist of the method: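 α-Glucosidase (0.1 unit/ml) preincubated with compound 1 h at 37 °C. Reaction started with 10 mM p-nitrophenyl substrate in 100 mM phosphate buffer pH 6.8, run 10 min at 37 °C, and stopped with 0.1 M Na₂CO₃.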

The subject of a further assay is Jurkat. The assay is described as follows: Cytotoxicity against human Jurkat cells assessed as cell viability after 3 hrs by WST1 assay. The format is functional, cell-based. Conditions: 48 h, in the assay text read “after 48 hrs” for “after 3 hrs”; call rule not given here. The gist of the method: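 Jurkat cells in exponential growth seeded at 50 × 10³ per 200 µl complete medium, with compound dilution added (20 µl) and incubated 48 h at 37 °C, 5% CO₂. Untreated cells set maximum viability and 1% Triton X-100 (last 15 min) set minimum. After a further 3 h at 37 °C, optical density read at 450 nm.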

The next assay concerns B cell. The assay is described as follows: Immunosuppressive activity in CPG oligonucleotide-induced human B cells assessed as inhibition of IgG production by immune assay. The format is functional, cell-based. The procedure, abridged: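 Human B cells stimulated with CpG oligonucleotide and cultured with compound for 7 days at 37 °C, 5% CO₂. IgG concentration in supernatants then measured by immunoassay.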

Assay [2] in a line: Inhibition of alpha-galactosidase (unknown origin) using p-nitrophenyl-alpha-D-galactopyranoside substrate incubated for 10 mins by UV spectrophotometry. The gist of the method:
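α-Galactosidase (0.1 unit/ml) preincubated with compound 1 h at 37 °C. Substrate added in 200 mM sodium acetate buffer, reaction run 10 min at 37 °C, and stopped with 200 mM borate buffer pH 9.8.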

The test system of a further assay is PBMC. The assay is described as follows: Immunosuppressive activity in human PBMC assessed as inhibition of cell proliferation using (methyl-3H)thymidine by mixed lymphocyte reaction assay. The format is functional, cell-based. The procedure, abridged:
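PBMCs at 1.2 × 10⁶ cells/ml in RPMI-1640 with 10% heat-inactivated FCS and antibiotics. 100 µl of each cell suspension mixed with 20 µl diluted compound and cultured 6 days at 37 °C, 5% CO₂. 1 µCi (methyl-³H)thymidine per well added for the last 18 h. Cells harvested on glass filters and cpm counted by liquid scintillation.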

Assay [3] has as its target alpha-mannosidase (Canavalia ensiformis). The assay is described as follows: Inhibition of jack bean alpha-mannosidase using p-nitrophenyl-alpha-D-mannopyranoside substrate incubated for 10 mins by UV spectrophotometry.

Structures are written as SMILES. A value given as a limit tells only on which side of the number the result lay.

As for `OCCC1(O)[C@H](O)CNC[C@@H]1O` (stereo partly specified), the IC50 in assay [1] (read-out: IC50) is 418 µM; with Jurkat, more than 10 µM; in the assay on B cell it was more than 50 µM; in assay [2], “Not Active”; in the assay with PBMC it was more than 10 µM; in assay [3], 1830 µM.
In the case of `CCCCN1C[C@@H](O)C(O)(CCO)[C@@H](O)C1` (stereo partly specified), the IC50 in assay [1] (read-out: IC50) is 360 µM; with Jurkat it was more than 10 µM; in the assay on B cell it was more than 50 µM; in assay [2] (read-out: IC50) it was 167 µM; in the assay with PBMC, more than 10 µM; in assay [3], 252 µM.
As to `CCCCCCN1C[C@@H](O)C(O)(CCO)[C@@H](O)C1` (stereo partly specified), the IC50 entry in assay [1] was “Not Active”; in the assay on Jurkat, more than 10 µM; in the assay with B cell it was more than 50 µM; in assay [2] (read-out: IC50), 315 µM; with PBMC, more than 10 µM; in assay [3], 183 µM.
For the compound `CCCCCCCCN1C[C@@H](O)C(O)(CCO)[C@@H](O)C1` (stereo partly specified), the IC50 result was “Not Active” in assay [1]; more than 10 µM with Jurkat; more than 50 µM in the assay on B cell; “Not Active” in assay [2]; more than 10 µM in the assay on PBMC.
Take `CCCCCCCCCCN1C[C@@H](O)C(O)(CCO)[C@@H](O)C1` (stereo partly specified): the IC50 entry was “Not Active” in assay [1]; more than 10 µM in the assay with Jurkat; 15 µM with B cell; “Not Active” in assay [2]; more than 10 µM in the assay with PBMC.
With `OCCN1C[C@@H](O)C(O)(CCO)[C@@H](O)C1` (stereo partly specified), the IC50 in assay [1] (read-out: IC50) is 252 µM; with Jurkat, more than 10 µM; with B cell it was more than 50 µM; in assay [2] it was “Not Active”; in the assay on PBMC, more than 10 µM; in assay [3], 873 µM.
In the case of `OCCN1C[C@H](O)[C@@H](O)[C@H](O)[C@H]1CO` [MIGLITOL], the figures for the IC50 in assay [1] (read-out: IC50) and in assay [2] (read-out: IC50) were 171 µM and 1850 µM, respectively.

One may read the IC50 as the concentration that inhibits the measured activity by half.
